Columns and labels:
Trypanosoma cruzi [1] = assay: Antitrypanosomal activity against Trypanosoma cruzi Tulahuen 2 epimastigotes assessed as growth inhibition at 25 uM after 5 days relative to control; assay type: functional; conditions: Tulahuen 2, 120 h, read-out: GI
Summary of the method: (§1)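 Epimastigotes grown axenically at 28 °C in BHI-tryptose + 5% FBS; a 10-day stationary culture was inoculated to 1 × 10⁶ cells/mL. Drug added from DMSO stock, final DMSO ≤0.4%, vehicle control. A600 read daily. PGI on day 5 corrects for day-0 absorbance, relative to control. […] Three independent experiments.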

Trypanosoma cruzi [2] = assay: Antitrypanosomal activity against Trypanosoma cruzi Tulahuen 2 epimastigotes assessed as growth inhibition after 5 days; assay type: functional; conditions: Tulahuen 2, 120 h, read-out: ID50; summary of the method: as §1
[3] = Cytotoxicity against mouse J774 cells; assay type: cell-based; conditions: read-out: ID50 (the source's name)
[4] = Selectivity index, ratio of ID50 for mouse J774 cells to ID50 for Trypanosoma cruzi Tulahuen 2 epimastigotes; assay type: toxicity, cell-based; conditions: J774 cells versus Trypanosoma cruzi Tulahuen 2 epimastigotes, read-out: Selectivity Index
Leishmania braziliensis = assay: Antileishmanial activity against Leishmania braziliensis MHOM/BR/00/LTB300 promastigotes assessed as cell death after 2 days by MTT assay; assay type: functional; conditions: MHOM/BR/00/LTB300, 48 h, read-out: ID50 (the source's name)
Summary of the method: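 Parasites in exponential growth, in BHI-tryptose + 5% FBS for T. cruzi or RPMI + 5% FBS for L. braziliensis, 28 °C, 24-well plates. Compounds in DMSO; miltefosine in ethanol. 2-day exposure, two PBS-glucose (5.5 mM) washes, then MTT 0.4 mg/mL for 4 h at 28 °C. SDS-isopropanol lysis, OD read. Triplicates, six growth controls.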

| SMILES | inhibition of growth at 25 µM (Trypanosoma cruzi [1]) | IC50 (Trypanosoma cruzi [2]) | CC50 [3] | selectivity ratio [4] | IC50 (Leishmania braziliensis) |
| --- | --- | --- | --- | --- | --- |
| Cc1ccc2c(c1)[n+]([O-])c(C(F)(F)F)c(C(=O)c1ccccc1)[n+]2[O-] | 99% | 1.3 µM | – | – | – |
| CCOC(=O)c1c(-c2ccccc2)[n+]([O-])c2cc(OC)ccc2[n+]1[O-] | 0% | – | – | – | – |
| Cc1cc2c(cc1C)[n+]([O-])c(C(=O)NC(C)(C)C)c(C)[n+]2[O-] | 0% | – | – | – | – |
| CC(C)(C)C(=O)c1c(C(F)(F)F)[n+]([O-])c2ccccc2[n+]1[O-] | 26% | – | 8.7 µM | < 0.3 | – |
| Cc1ccccc1NC(=O)c1c(C)[n+]([O-])c2ccccc2[n+]1[O-] | 21% | – | – | – | – |
| CCOC(=O)c1c(-c2ccccc2)[n+]([O-])c2cc(C)c(C)cc2[n+]1[O-] | 0% | – | – | – | – |
| Cc1c(C(=O)NC(C)(C)C)[n+]([O-])c2cc(Cl)c(Cl)cc2[n+]1[O-] | 28% | – | – | – | – |
| O=C(c1ccco1)c1c(C(F)(F)F)[n+]([O-])c2ccc(C(F)(F)F)cc2[n+]1[O-] | 100% | 4.8 µM | – | – | – |
| O=C(c1c(C(F)(F)F)[n+]([O-])c2ccccc2[n+]1[O-])N1CCN(c2ccccc2)CC1 | 100% | 0.76 µM | 9.51 µM | 12.5 | – |
| COC(=O)c1c(C)[n+]([O-])c2cc(Cl)c(Cl)cc2[n+]1[O-] | 66% | – | – | – | – |
| Cc1ccccc1NC(=O)c1c(C)[n+]([O-])c2cc(Cl)c(Cl)cc2[n+]1[O-] | 49% | – | – | – | – |
| COc1ccc2c(c1)[n+]([O-])c(C(F)(F)F)c(C(=O)c1ccccc1)[n+]2[O-] | 98% | 3.5 µM | – | – | – |
| Cc1ccc2c(c1)[n+]([O-])c(C)c(C(=O)c1ccccc1)[n+]2[O-] | 8% | – | – | – | – |
| O=C(c1ccccc1)c1c(C(F)F)[n+]([O-])c2cc(F)ccc2[n+]1[O-] | 100% | 6.3 µM | – | – | – |
| O=C(c1ccccc1)c1c(C(F)F)[n+]([O-])c2cc(Cl)c(Cl)cc2[n+]1[O-] | 100% | 4.7 µM | – | – | – |
| Cc1c(C(=O)c2ccccc2)[n+]([O-])c2cc(Cl)c(Cl)cc2[n+]1[O-] | 91% | 11.8 µM | – | – | – |

| SMILES | inhibition of growth at 25 µM (Trypanosoma cruzi [1]) | IC50 (Trypanosoma cruzi [2]) | CC50 [3] | selectivity ratio [4] | IC50 (Leishmania braziliensis) |
| --- | --- | --- | --- | --- | --- |
| Cc1cc2c(cc1C)[n+]([O-])c(C(F)(F)F)c(C(=O)c1ccccc1)[n+]2[O-] | 72% | 1.4 µM | – | – | – |
| COc1ccc2c(c1)[n+]([O-])c(C)c(C(=O)c1ccccc1)[n+]2[O-] | 9% | – | – | – | – |
| CC(C)(C)C(=O)c1c(C(F)(F)F)[n+]([O-])c2cc(F)c(F)cc2[n+]1[O-] | 100% | 4.9 µM | 16.2 µM | < 0.6 | – |
| O=C(c1cccs1)c1c(C(F)(F)F)[n+]([O-])c2ccccc2[n+]1[O-] | 100% | 1.1 µM | 4.69 µM | 4.3 | – |
| O=C(c1ccccc1)c1nc2ccccc2nc1C(F)(F)F | 49% | – | – | – | – |
| O=C(c1ccco1)c1c(C(F)(F)F)[n+]([O-])c2ccccc2[n+]1[O-] | 100% | 2.4 µM | 7.13 µM | 3 | – |
| Cc1cc2c(cc1C)[n+]([O-])c(Cc1ccccc1)c(C)[n+]2[O-] | 0% | – | – | – | – |
| CC(C)C(=O)c1c(C(F)(F)F)[n+]([O-])c2cc(F)c(F)cc2[n+]1[O-] | 23.6% | – | 11.5 µM | < 0.5 | – |
| CC(=O)c1c(C)[n+]([O-])c2cc(C)c(C)cc2[n+]1[O-] | 2% | – | – | – | – |
| O=C(c1ccco1)c1c(C(F)(F)F)[n+]([O-])c2cc(C(F)(F)F)ccc2[n+]1[O-] | 100% | 5 µM | – | – | – |
| CCCCCCCCCCCCCCCCOP(=O)([O-])OCC[N+](C)(C)C [MILTEFOSINE] | – | – | – | – | 9 µM |
| Cc1c(C(=O)c2ccccc2)[n+]([O-])c2ccccc2[n+]1[O-] | 19% | – | – | – | – |
| O=C(c1ccccc1)c1c(C(F)F)[n+]([O-])c2ccccc2[n+]1[O-] | 35.8% | – | – | – | – |
| CC(C)C(=O)c1c(C(F)(F)F)[n+]([O-])c2cc(Cl)c(Cl)cc2[n+]1[O-] | 100% | 1.4 µM | – | – | – |
| CCOC(=O)c1c(-c2ccccc2)[n+]([O-])c2ccccc2[n+]1[O-] | 29% | – | – | – | – |
| Cc1ccc2c(c1)[n+]([O-])c(C(F)F)c(C(=O)c1ccccc1)[n+]2[O-] | 50.8% | 25 µM | – | – | – |

— ChEMBL document CHEMBL1773052, “3-Trifluoromethylquinoxaline N,N'-dioxides as anti-trypanosomatid agents. Identification of optimal anti-T. cruzi agents and mechanism of action studies” (J Med Chem, 2011)
